Results published in ChEMBL document CHEMBL1126919, “Analyses of ligand binding in five endothiapepsin crystal complexes and their use in the design and evaluation of novel renin inhibitors” (J Med Chem, 1993).

Tests used:
[1] = Binding affinity of compound against endothiapepsin
Procedure, shortened: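 Reactions at 37 °C in 0.1 M sodium formate pH 3.5 with 4% DMSO (inhibitor stocks in DMSO). Enzyme preincubated 3 min at 37 °C. Initial rates taken at six substrate levels (0.8Km–10Km), then at ≥3 substrate levels after preincubation with ≥2 inhibitor concentrations. Ki fitted by Marquardt analysis to competitive-inhibition equation.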

Renin = target: T1, Renin (Homo sapiens, UniProt P00797); experiment: Inhibitory concentration of compound against renin human plasma; type: cell-free
T1 sequence (P00797 whole entry): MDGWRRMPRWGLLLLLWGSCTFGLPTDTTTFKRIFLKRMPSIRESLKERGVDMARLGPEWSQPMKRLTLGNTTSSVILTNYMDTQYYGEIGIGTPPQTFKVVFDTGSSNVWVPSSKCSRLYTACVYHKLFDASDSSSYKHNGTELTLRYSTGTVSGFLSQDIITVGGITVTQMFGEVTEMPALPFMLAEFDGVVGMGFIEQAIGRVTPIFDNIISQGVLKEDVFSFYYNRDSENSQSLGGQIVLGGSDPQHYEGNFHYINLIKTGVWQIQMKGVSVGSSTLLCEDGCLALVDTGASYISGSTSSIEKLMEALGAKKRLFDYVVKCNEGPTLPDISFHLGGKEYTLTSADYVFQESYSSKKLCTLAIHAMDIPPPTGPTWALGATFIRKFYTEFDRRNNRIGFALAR

Renin (Homo sapiens) [2] = target: T2, Renin (Homo sapiens) (UniProt P00797); experiment: Percent inhibition of compound against renin human plasma at 10 e-6 M; type: cell-free
T2 sequence (whole entry): T1 sequence (P00797 whole entry)

Renin (Homo sapiens) [3] = target: T2, Renin (Homo sapiens); experiment: Percent inhibition of compound against renin monkey plasma at 10E-6 M; type: cell-free; details: Cercopithecidae, target entry is the homologue from another species
Procedure, shortened: (§1)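 Renin activity in monkey plasma, with inhibition measured as angiotensin I generated, quantified by radioimmunoassay following Haber's method.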

Renin (Homo sapiens) [4] = target: T2, Renin (Homo sapiens); experiment: Percent inhibition of compound against renin monkey plasma at 10 e-6 M; details: Cercopithecidae, target entry is the homologue from another species
Renin (Homo sapiens) [5] = target: T2, Renin (Homo sapiens); experiment: Percent inhibition of compound against renin monkey plasma at 10e-6 M; type: cell-free; details: Cercopithecidae, target entry is the homologue from another species; procedure, shortened: as §1

Ki [1] | IC50 (Renin) | Compound | further results
16000 nM | 22 nM | CC(C)CC(NC(=O)CC(O)C(CC1CCCCC1)NC(=O)CCC(O)C(Cc1ccccc1)NC(=O)OC(C)(C)C)C(=O)NCc1cccc(CN)c1 (stereo unspecified) | –
110 nM | – | CCC(C)CNC(=O)CP(=O)(O)C(CC(C)C)NC(=O)C(Cc1c[nH]cn1)NC(=O)C(Cc1ccccc1)NC(=O)OC(C)(C)C (stereo unspecified) | inhibition (Renin (Homo sapiens) [2]): 3.3%
6.5 nM | – | CCSC(NC(=O)[C@H](Cc1ccccc1)NS(=O)(=O)N1CCOCC1)C(=O)N[C@@H](CC1CCCCC1)[C@@H](O)[C@@H](O)CC(C)C (stereo partly specified) | –
– | 25 nM | CCC(C)CNC(=O)CC(O)C(CC(C)C)NC(=O)C(CCCC/N=C(/S)NC)NC(=O)C(Cc1ccccc1)NS(=O)(=O)N(C)C (stereo unspecified) | –
240 nM | 170 nM | CCC(C)CNC(=O)C(CC(C)C)CC(O)C(CC1CCCCC1)NC(=O)C(Cc1c[nH]cn1)NC(=O)C(Cc1cccc2ccccc12)Cc1cccc2ccccc12 (stereo unspecified) | –
– | – | CC(C)CC(O)C(O)C(CC1CCCCC1)NC(=O)c1cccc(NC(=O)CSc2ccccc2)c1 (stereo unspecified) | inhibition (Renin (Homo sapiens) [3]): 12.6%
– | – | COC(=O)C(C)(NC(=O)C(Cc1ccccc1)NS(=O)(=O)N1CCOCC1)C(=O)NC(CC1CCCCC1)C(O)C(O)CC(C)C (stereo unspecified) | inhibition (Renin (Homo sapiens) [4]): 4.4%
– | – | CC(C)CC(O)C(O)C(CC1CCCCC1)NC(=O)c1cc(NC(=O)CSc2ccccc2)ccc1CO (stereo unspecified) | inhibition (Renin (Homo sapiens) [5]): 4.4%
